Inhibition data for 22 compounds are collected here from ChEMBL document CHEMBL1155459, “On-bead screening of a combinatorial fumaric acid derived peptide library yields antiplasmodial cysteine protease inhibitors with unusual peptide sequences” (J Med Chem, 2009).

The nature of test [1]: Inhibition of Plasmodium falciparum falcipain-2 after 12 hrs by fluorescence spectroscopy-based on-bead assay. Particulars: concentration not given here. Details: concentration or dose not given beside the values. The procedure, abridged: (§1)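 Library members on resin (PEGA, theoretical loading 0.40 mmol/g; added as DMSO suspension, 0.64 mM final inhibitor) preincubated with enzyme 12 h, then Cbz-Phe-Arg-AMC 40 μM added; AMC release followed by fluorescence (ex 380/em 460 nm). Kinetics compared with inhibitor-free amino-PEGA resin.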

Test [2] addresses Rhodesain (Trypanosoma brucei rhodesiense) (UniProt Q95PM0). As to the kind of experiment: Inhibition of Trypanosoma brucei rhodesiense rhodesain after 12 hrs by fluorescence spectroscopy-based on-bead assay. Details: concentration or dose not given beside the values. The following applies: concentration not given here. The procedure, abridged: as §1

Structures are written as SMILES. Peptide text beside a SMILES is read from it.

Sequence of Rhodesain (Trypanosoma brucei rhodesiense) (Q95PM0 1-450): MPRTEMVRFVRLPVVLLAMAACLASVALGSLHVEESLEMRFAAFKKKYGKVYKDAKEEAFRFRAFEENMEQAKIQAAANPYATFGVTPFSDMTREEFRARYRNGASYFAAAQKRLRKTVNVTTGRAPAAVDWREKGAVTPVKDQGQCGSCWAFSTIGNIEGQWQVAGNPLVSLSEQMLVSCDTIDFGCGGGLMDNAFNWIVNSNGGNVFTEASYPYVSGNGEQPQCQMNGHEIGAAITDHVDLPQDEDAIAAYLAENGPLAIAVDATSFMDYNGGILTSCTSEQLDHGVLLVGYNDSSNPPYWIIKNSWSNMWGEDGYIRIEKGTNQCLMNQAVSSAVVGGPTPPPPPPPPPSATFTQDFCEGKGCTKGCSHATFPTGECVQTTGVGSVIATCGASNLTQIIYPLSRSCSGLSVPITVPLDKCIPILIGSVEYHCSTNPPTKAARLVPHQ

A word on the inhibition: it is the percentage by which the read-out fell short of the control. As to `CC[C@H](C)[C@H](NC(=O)[C@H](CC(N)=O)NC(=O)/C=C/C(=O)NCC(=O)NCC(=O)N[C@@H](Cc1ccccc1)C(=O)O)C(=O)N[C@@H](C)C(=O)N[C@H](C(N)=O)C(C)C` (HELM PEPTIDE1{[O=C(/C=C/C(=O)[*:2])NCC(=O)NCC(=O)N[C@@H](Cc1ccccc1)C(=O)O].N.I.A.V.[am]}$$$$V2.0), the inhibition in test [1] was 63%; in test [2], 55%.
Turning to `CC[C@H](C)[C@H](NC(=O)[C@H](CC(N)=O)NC(=O)/C=C/C(=O)NCC(=O)NCC(=O)N[C@@H](Cc1ccccc1)C(=O)O)C(=O)N[C@@H](CC(C)C)C(=O)N[C@H](C(N)=O)C(C)C` (HELM PEPTIDE1{[O=C(/C=C/C(=O)[*:2])NCC(=O)NCC(=O)N[C@@H](Cc1ccccc1)C(=O)O].N.I.L.V.[am]}$$$$V2.0), the inhibition in test [1] amounted to 61%; in test [2] it was 68%.
Turning to `CC[C@H](C)[C@H](NC(=O)[C@H](CC(N)=O)NC(=O)/C=C/C(=O)NCC(=O)NCC(=O)N[C@@H](Cc1ccccc1)C(=O)O)C(=O)N[C@H](C(=O)N[C@H](C(N)=O)C(C)C)C(C)C` (HELM PEPTIDE1{[O=C(/C=C/C(=O)[*:2])NCC(=O)NCC(=O)N[C@@H](Cc1ccccc1)C(=O)O].N.I.V.V.[am]}$$$$V2.0), the inhibition in test [1] turned out to be 57%; in test [2], 39%.
On the same counts, the results for `CC(C)C[C@H](NC(=O)[C@H](CC(N)=O)NC(=O)/C=C/C(=O)NCC(=O)NCC(=O)N[C@@H](Cc1ccccc1)C(=O)O)C(=O)N[C@H](C(=O)N[C@H](C(N)=O)C(C)C)C(C)C` (HELM PEPTIDE1{[O=C(/C=C/C(=O)[*:2])NCC(=O)NCC(=O)N[C@@H](Cc1ccccc1)C(=O)O].N.L.V.V.[am]}$$$$V2.0) are 48% and 52%.
On the same counts, the results for `CC(C)C[C@H](NC(=O)[C@@H](NC(=O)[C@H](CC(N)=O)NC(=O)/C=C/C(=O)NCC(=O)NCC(=O)N[C@@H](Cc1ccccc1)C(=O)O)C1CCCCC1)C(=O)N[C@H](C(N)=O)C(C)C` (HELM PEPTIDE1{[O=C(/C=C/C(=O)[*:2])NCC(=O)NCC(=O)N[C@@H](Cc1ccccc1)C(=O)O].N.[O=C([C@@H](N[*:1])C1CCCCC1)[*:2]].L.V.[am]}$$$$V2.0) are 45% and 69%.
On the same counts, the results for `CC(C)[C@H](NC(=O)[C@H](C)NC(=O)[C@@H](NC(=O)[C@H](CC(N)=O)NC(=O)/C=C/C(=O)NCC(=O)NCC(=O)N[C@@H](Cc1ccccc1)C(=O)O)c1ccccc1)C(N)=O` (HELM PEPTIDE1{[O=C(/C=C/C(=O)[*:2])NCC(=O)NCC(=O)N[C@@H](Cc1ccccc1)C(=O)O].N.[Phg].A.V.[am]}$$$$V2.0) are 64% and 48%.
As to `CC(C)[C@H](NC(=O)[C@@H](NC(=O)[C@@H](NC(=O)[C@H](CC(N)=O)NC(=O)/C=C/C(=O)NCC(=O)NCC(=O)N[C@@H](Cc1ccccc1)C(=O)O)c1ccccc1)C(C)C)C(N)=O` (HELM PEPTIDE1{[O=C(/C=C/C(=O)[*:2])NCC(=O)NCC(=O)N[C@@H](Cc1ccccc1)C(=O)O].N.[Phg].V.V.[am]}$$$$V2.0), the inhibition in test [1] is 50%; in test [2], 45%.
On the same counts, the results for `CC(C)[C@H](NC(=O)[C@H](C)NC(=O)[C@H](Cc1ccccc1)NC(=O)[C@H](CCC(N)=O)NC(=O)/C=C/C(=O)NCC(=O)NCC(=O)N[C@@H](Cc1ccccc1)C(=O)O)C(N)=O` (HELM PEPTIDE1{[O=C(/C=C/C(=O)[*:2])NCC(=O)NCC(=O)N[C@@H](Cc1ccccc1)C(=O)O].Q.F.A.V.[am]}$$$$V2.0) are 54% and 41%.
On the same counts, the results for `CC(C)C[C@H](NC(=O)[C@H](Cc1ccccc1)NC(=O)[C@H](CCC(N)=O)NC(=O)/C=C/C(=O)NCC(=O)NCC(=O)N[C@@H](Cc1ccccc1)C(=O)O)C(=O)N[C@H](C(N)=O)C(C)C` (HELM PEPTIDE1{[O=C(/C=C/C(=O)[*:2])NCC(=O)NCC(=O)N[C@@H](Cc1ccccc1)C(=O)O].Q.F.L.V.[am]}$$$$V2.0) are 62% and 57%.
On the same counts, the results for `CC(C)[C@H](NC(=O)[C@@H](NC(=O)[C@H](Cc1ccccc1)NC(=O)[C@H](CCC(N)=O)NC(=O)/C=C/C(=O)NCC(=O)NCC(=O)N[C@@H](Cc1ccccc1)C(=O)O)C(C)C)C(N)=O` (HELM PEPTIDE1{[O=C(/C=C/C(=O)[*:2])NCC(=O)NCC(=O)N[C@@H](Cc1ccccc1)C(=O)O].Q.F.V.V.[am]}$$$$V2.0) are 51% and 42%.
In the case of `CC[C@H](C)[C@H](NC(=O)[C@H](CCC(N)=O)NC(=O)/C=C/C(=O)NCC(=O)NCC(=O)N[C@@H](Cc1ccccc1)C(=O)O)C(=O)N[C@@H](C)C(=O)N[C@H](C(N)=O)C(C)C` (HELM PEPTIDE1{[O=C(/C=C/C(=O)[*:2])NCC(=O)NCC(=O)N[C@@H](Cc1ccccc1)C(=O)O].Q.I.A.V.[am]}$$$$V2.0), the inhibition in test [1] and in test [2] was 38% throughout.
Consider `CC[C@H](C)[C@H](NC(=O)[C@H](CCC(N)=O)NC(=O)/C=C/C(=O)NCC(=O)NCC(=O)N[C@@H](Cc1ccccc1)C(=O)O)C(=O)N[C@@H](CC(C)C)C(=O)N[C@H](C(N)=O)C(C)C` (HELM PEPTIDE1{[O=C(/C=C/C(=O)[*:2])NCC(=O)NCC(=O)N[C@@H](Cc1ccccc1)C(=O)O].Q.I.L.V.[am]}$$$$V2.0), for which the inhibition in test [1] is 44%; in test [2], 52%.
On the same counts, the results for `CC[C@H](C)[C@H](NC(=O)[C@H](CCC(N)=O)NC(=O)/C=C/C(=O)NCC(=O)NCC(=O)N[C@@H](Cc1ccccc1)C(=O)O)C(=O)N[C@H](C(=O)N[C@H](C(N)=O)C(C)C)C(C)C` (HELM PEPTIDE1{[O=C(/C=C/C(=O)[*:2])NCC(=O)NCC(=O)N[C@@H](Cc1ccccc1)C(=O)O].Q.I.V.V.[am]}$$$$V2.0) are 30% and 37%.
On the same counts, the results for `CC(C)C[C@H](NC(=O)[C@H](CCC(N)=O)NC(=O)/C=C/C(=O)NCC(=O)NCC(=O)N[C@@H](Cc1ccccc1)C(=O)O)C(=O)N[C@@H](C)C(=O)N[C@H](C(N)=O)C(C)C` (HELM PEPTIDE1{[O=C(/C=C/C(=O)[*:2])NCC(=O)NCC(=O)N[C@@H](Cc1ccccc1)C(=O)O].Q.L.A.V.[am]}$$$$V2.0) are 40% and 38%.
On the same counts, the results for `CC(C)C[C@H](NC(=O)[C@H](CCC(N)=O)NC(=O)/C=C/C(=O)NCC(=O)NCC(=O)N[C@@H](Cc1ccccc1)C(=O)O)C(=O)N[C@@H](CC(C)C)C(=O)N[C@H](C(N)=O)C(C)C` (HELM PEPTIDE1{[O=C(/C=C/C(=O)[*:2])NCC(=O)NCC(=O)N[C@@H](Cc1ccccc1)C(=O)O].Q.L.L.V.[am]}$$$$V2.0) are 42% and 69%.
With `CC(C)C[C@H](NC(=O)[C@H](CCC(N)=O)NC(=O)/C=C/C(=O)NCC(=O)NCC(=O)N[C@@H](Cc1ccccc1)C(=O)O)C(=O)N[C@H](C(=O)N[C@H](C(N)=O)C(C)C)C(C)C` (HELM PEPTIDE1{[O=C(/C=C/C(=O)[*:2])NCC(=O)NCC(=O)N[C@@H](Cc1ccccc1)C(=O)O].Q.L.V.V.[am]}$$$$V2.0), the inhibition in test [1] and in test [2] was 54% each time.
Consider `CC(C)[C@H](NC(=O)[C@H](C)NC(=O)[C@@H](NC(=O)[C@H](CCC(N)=O)NC(=O)/C=C/C(=O)NCC(=O)NCC(=O)N[C@@H](Cc1ccccc1)C(=O)O)C1CCCCC1)C(N)=O` (HELM PEPTIDE1{[O=C(/C=C/C(=O)[*:2])NCC(=O)NCC(=O)N[C@@H](Cc1ccccc1)C(=O)O].Q.[O=C([C@@H](N[*:1])C1CCCCC1)[*:2]].A.V.[am]}$$$$V2.0), for which the figures for the inhibition in test [1] and in test [2] were 40% and 31%, respectively.
On the same counts, the results for `CC(C)C[C@H](NC(=O)[C@@H](NC(=O)[C@H](CCC(N)=O)NC(=O)/C=C/C(=O)NCC(=O)NCC(=O)N[C@@H](Cc1ccccc1)C(=O)O)C1CCCCC1)C(=O)N[C@H](C(N)=O)C(C)C` (HELM PEPTIDE1{[O=C(/C=C/C(=O)[*:2])NCC(=O)NCC(=O)N[C@@H](Cc1ccccc1)C(=O)O].Q.[O=C([C@@H](N[*:1])C1CCCCC1)[*:2]].L.V.[am]}$$$$V2.0) are 45% and 71%.
On the same counts, the results for `CC(C)[C@H](NC(=O)[C@H](C)NC(=O)[C@@H](NC(=O)[C@H](CCC(N)=O)NC(=O)/C=C/C(=O)NCC(=O)NCC(=O)N[C@@H](Cc1ccccc1)C(=O)O)c1ccccc1)C(N)=O` (HELM PEPTIDE1{[O=C(/C=C/C(=O)[*:2])NCC(=O)NCC(=O)N[C@@H](Cc1ccccc1)C(=O)O].Q.[Phg].A.V.[am]}$$$$V2.0) are 34% and 17%.
On to `CC(C)C[C@H](NC(=O)[C@@H](NC(=O)[C@H](CCC(N)=O)NC(=O)/C=C/C(=O)NCC(=O)NCC(=O)N[C@@H](Cc1ccccc1)C(=O)O)c1ccccc1)C(=O)N[C@H](C(N)=O)C(C)C` (HELM PEPTIDE1{[O=C(/C=C/C(=O)[*:2])NCC(=O)NCC(=O)N[C@@H](Cc1ccccc1)C(=O)O].Q.[Phg].L.V.[am]}$$$$V2.0), for which the inhibition in test [1] is 50%; in test [2] it was 62%.
Consider `CC(C)[C@H](NC(=O)[C@@H](NC(=O)[C@@H](NC(=O)[C@H](CCC(N)=O)NC(=O)/C=C/C(=O)NCC(=O)NCC(=O)N[C@@H](Cc1ccccc1)C(=O)O)c1ccccc1)C(C)C)C(N)=O` (HELM PEPTIDE1{[O=C(/C=C/C(=O)[*:2])NCC(=O)NCC(=O)N[C@@H](Cc1ccccc1)C(=O)O].Q.[Phg].V.V.[am]}$$$$V2.0), for which the values for the inhibition in test [1] and in test [2] were 63% and 45%, respectively.
On the same counts, the results for `CC(=O)NC[C@H](NC(=O)/C=C/C(=O)NCC(=O)NCC(=O)N[C@@H](Cc1ccccc1)C(=O)O)C(=O)N[C@@H](Cc1ccccc1)C(=O)N[C@@H](C)C(=O)N[C@H](C(N)=O)C(C)C` (HELM PEPTIDE1{[O=C(/C=C/C(=O)[*:2])NCC(=O)NCC(=O)N[C@@H](Cc1ccccc1)C(=O)O].[O=C([C@H](CN[*:3])N[*:1])[*:2]].F.A.V.[am]}|PEPTIDE2{[ac]}$PEPTIDE1,PEPTIDE2,2:R3-1:R2$$$V2.0) are 45% and 15%.
